CYP2C9 activ – CYP2C9 (human) activation | P11712 | recombinant CYP2C9, luciferin-H conversion, luminescence; stronger effect = higher value; factor 1 = untreated enzyme, 0 = blocked | activation factor at 5 µM | hit rate 1.4% among 96,000;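 active = activation factor of 2 or more for CYP2C9 at a 5 µM dose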;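 also: 0 = sulfaphenazole-blocked wells and 1 = vehicle-only wells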
CYP2C19 act – activators of human cytochrome P450 2C19. recombinant CYP2C19, luciferin-H EGE luminescence; stronger effect = higher value; 0 = fully inhibited enzyme, 1 = untreated enzyme. 96,000 tested, under 10 active. activation factor at 5 µM;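 active = activation factor of at least 2 at 5 µM in the primary screen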;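 also: 0 = wells with 2.5 mM tranylcypromine and 1 = vehicle-only wells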
Target sequence (P33261 whole entry, looked up): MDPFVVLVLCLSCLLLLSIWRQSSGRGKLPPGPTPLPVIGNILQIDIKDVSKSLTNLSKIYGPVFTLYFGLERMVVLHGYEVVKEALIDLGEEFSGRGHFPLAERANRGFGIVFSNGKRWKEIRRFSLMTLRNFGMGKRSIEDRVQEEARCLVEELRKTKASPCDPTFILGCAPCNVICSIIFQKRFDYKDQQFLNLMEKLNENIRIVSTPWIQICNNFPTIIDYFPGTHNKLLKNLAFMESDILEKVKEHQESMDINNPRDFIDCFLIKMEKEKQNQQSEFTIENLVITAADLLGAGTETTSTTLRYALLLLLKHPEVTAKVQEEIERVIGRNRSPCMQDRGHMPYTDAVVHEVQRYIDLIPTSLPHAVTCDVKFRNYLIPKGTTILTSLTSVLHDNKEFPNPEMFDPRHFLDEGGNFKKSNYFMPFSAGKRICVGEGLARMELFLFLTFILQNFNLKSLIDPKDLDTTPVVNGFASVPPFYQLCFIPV
tolC growth inh – E. coli tolC mutant growth inhibition; E. coli BW25113 tolC mutant growth, OD615; growth inhibition, % at 10 µM (by protocol); hit rate 2.2% among 65,000;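 active = growth inhibition at or above a cutoff equal to the mean over every tested compound plus 3 SD, cut at about 60% in these data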;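 also: growth measured after 20 h incubation at 37 °C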
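Doses: one dose of 10 µM final / Material: E. coli BW25113 ΔtolC::kan, tolC deletion mutant strain / Buffer or medium: LB with kanamycin 50 µg/mL / Evaluation: percent growth inhibition / Detection: optical density read at 615 nm / Incubation: 37 °C, 20 h exposure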
E coli WT exp – blocks growth of wild type E. coli BW25113 | OD600 absorbance | growth inhibition, % at 100 µM | hit rate 0.15% among 98,000 | AID 710;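 active = growth inhibition above about 50% at one test dose, limit read from the data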;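 also: growth measured after 20 h incubation at 37 °C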
CYP2C9 inh – inhibitors of human CYP2C9 | hit rate 20% among 96,000 | inhibition, % at 5 µM | CYP2C9 Supersomes, luciferin-H conversion, luminescence;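 active = blocking of liver enzyme CYP2C9 beyond about 50% at 5 µM, limit read from the data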
CYP2C19 inh – blocks human cytochrome P450 2C19; CYP2C19 Supersomes, luciferin-H EGE luminescence, 30 min; inhibition, % at 5 µM; hit rate 21% among 96,000;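 active = CYP2C19 inhibition above a set limit at 5 µM in the primary screen, cut at about 50% in these data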;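 also: plate controls were negative control wells for no effect and 2.5 mM tranylcypromine positive control for full effect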
The depositor's hits bear a star. Shown are actives, neighbours in structure and some others; about 29% of the full set was active somewhere.

For C=C(C)CSC1=C(C#N)C(c2ccccc2Cl)CC(=O)N1 (stereo not given) the results were CYP2C9 activ 0.3, CYP2C19 act 0.4, tolC growth inh 32.2, E coli WT exp 4.0, CYP2C9 inh 70.2* and CYP2C19 inh 58.2*.
`Cc1ccc(S(=O)(=O)NCCSc2nnnn2-c2cc(C)ccc2C)cc1` gave CYP2C9 activ 1.4, CYP2C19 act 0.4, tolC growth inh 68.0*, E coli WT exp -11.0, CYP2C9 inh -35.0 and CYP2C19 inh 61.2*.
`Cc1cccc(-n2c(Cn3nc(C)c([N+](=O)[O-])c3C)n[nH]c2=S)c1` gave CYP2C9 activ 1, CYP2C19 act 0.9, E coli WT exp 3.0, CYP2C9 inh -3.3 and CYP2C19 inh 6.9.
For CC(C)C1C(=O)NC(=S)N1S(=O)(=O)c1ccc(C(C)(C)C)cc1 (stereo not given) the results were CYP2C9 activ 0.6, CYP2C19 act 1.1, E coli WT exp 0.0, CYP2C9 inh 36.8 and CYP2C19 inh -8.5.
For O=C(COC(=O)c1cc[n+]([O-])cc1)NCC12CC3CC(CC(C3)C1)C2 the results were CYP2C9 activ 1.1, CYP2C19 act 1, E coli WT exp 2.0, CYP2C9 inh -11.5 and CYP2C19 inh -3.5.
CCC(=O)N1CCN(c2ccccc2NC(=O)Cc2ccccc2)CC1 was read as CYP2C9 activ 0.6, CYP2C19 act 0.4, tolC growth inh 5.7, E coli WT exp 2.0, CYP2C9 inh 41.9 and CYP2C19 inh 59.1*.
COC(=O)CN1CCN(C(=O)c2ccc(F)cc2)c2ccccc2C1 was read as CYP2C9 activ 1, CYP2C19 act 0.5, tolC growth inh -31.0, E coli WT exp 2.0, CYP2C9 inh 1.2 and CYP2C19 inh 53.3*.
CCN(CCNc1ccc(Cl)cc1[N+](=O)[O-])C(=O)c1cc([N+](=O)[O-])c(N(C)C)cc1OC was read as CYP2C9 activ 0.2, CYP2C19 act 0.2, E coli WT exp -8.0, CYP2C9 inh 79.7* and CYP2C19 inh 75.9*.
Screening CC1(C)CC(=O)C2=C(C1)N(Cc1cccnc1)C(=O)C2(NC(=O)c1ccc(F)cc1)C(F)(F)F (stereo not given) returned CYP2C9 activ 0.8, CYP2C19 act 0.8, E coli WT exp -2.0, CYP2C9 inh 22.6 and CYP2C19 inh 19.6.
For C=C(C)c1ccc(C(C)(C)NC(=O)NCc2ccco2)cc1 the results were CYP2C9 activ 0.2, CYP2C19 act 0.1, tolC growth inh -4.2, E coli WT exp 2.0, CYP2C9 inh 80.8* and CYP2C19 inh 90.5*.
For Cc1cnc(-c2nnc(N(C)C(=O)c3ccccn3)s2)cn1 the results were CYP2C9 activ 1.2, CYP2C19 act 1.2, tolC growth inh -19.7, CYP2C9 inh -22.0 and CYP2C19 inh -24.5.
For O=C(NCCc1ccccc1)c1nc2c(nnn2Cc2ccccc2Cl)c(=O)[nH]1 the results were tolC growth inh 96.6* and E coli WT exp -14.0.
Screening Cc1cc(C)nc(NC(=O)c2c(-c3c(Cl)cccc3Cl)noc2C)n1 returned CYP2C9 activ 0.8, CYP2C19 act 1, tolC growth inh 0.1, E coli WT exp 5.0, CYP2C9 inh 15.1 and CYP2C19 inh 0.2.
`O=C(Cn1nnc(-c2ccccc2)n1)OCc1ccccc1` gave CYP2C9 activ 0.9, CYP2C19 act 0.7, tolC growth inh 12.1, E coli WT exp 0.0, CYP2C9 inh 9.7 and CYP2C19 inh 33.9.
For CCC(C)NC(=O)CCS(=O)(=O)c1ccc(Br)s1 (stereo not given) the results were CYP2C9 activ 0.9, CYP2C19 act 0.8, tolC growth inh -14.6, E coli WT exp 1.0, CYP2C9 inh 10.4 and CYP2C19 inh 23.5.
`COc1ccc(-n2c(Cc3cccn3C)nnc2SCC(=O)Nc2ccc3c(c2)OCCO3)cc1` gave CYP2C9 activ 0.6, CYP2C19 act 0.7, tolC growth inh -1.0, E coli WT exp -5.0, CYP2C9 inh 35.5 and CYP2C19 inh 28.8.
For O=C(c1cc2ccccc2o1)c1nc2c(n1O)CCCCC2 the results were CYP2C9 activ 0.8, CYP2C19 act 1.1, tolC growth inh 41.7, E coli WT exp 11.0, CYP2C9 inh 21.3 and CYP2C19 inh -9.9.
Screening O=C(NCCc1ccccc1)C1CCCN(C(=O)NC2CCCCC2)C1 (stereo not given) returned CYP2C9 activ 1, CYP2C19 act 1.1, tolC growth inh -11.0, E coli WT exp 3.0, CYP2C9 inh 4.4 and CYP2C19 inh -11.5.
`CCOC(=O)/C(C(N)=NCc1ccco1)=C(/O)c1ccccc1` gave CYP2C9 activ 0.6, CYP2C19 act 0.5, tolC growth inh 11.0, E coli WT exp 8.0, CYP2C9 inh 39.9 and CYP2C19 inh 54.7*.
`CCN(CCNC(=O)CS(=O)(=O)Cc1nc(-c2cccc(OC)c2)oc1C)c1ccccc1` gave CYP2C9 activ 0.1, CYP2C19 act 0.2, tolC growth inh 30.3, E coli WT exp -9.0, CYP2C9 inh 87.0* and CYP2C19 inh 78.3*.
O=C(c1ccc(Cl)cc1)c1cc(-c2ccccn2)c(N2CCOCC2)s1 was read as CYP2C9 activ 0.5, CYP2C19 act 0.9, E coli WT exp -10.0, CYP2C9 inh 49.3 and CYP2C19 inh 12.6.
Screening Cc1ccc(Cl)cc1N1CCN(Cc2nnnn2Cc2ccco2)CC1 returned CYP2C9 activ 0.1, CYP2C19 act 0.2, tolC growth inh 64.9*, E coli WT exp -15.0, CYP2C9 inh 93.1* and CYP2C19 inh 76.8*.
O=C(c1ccc(S(=O)(=O)N2CCCCCC2)cc1)N1CCC(CN2C(=O)c3cccc4cccc(c34)C2=O)CC1 was read as E coli WT exp -5.0.
COC(=O)c1ccccc1NC(=O)CSc1nnc(C(CO)NC(=O)c2ccccc2Cl)n1C (stereo not given) was read as CYP2C9 activ 1.1, CYP2C19 act 1.1, E coli WT exp 7.0, CYP2C9 inh -11.6 and CYP2C19 inh -8.0.
For Brc1cc2[nH]cnc2c2ccccc12 the results were CYP2C9 activ 1.2, CYP2C19 act 0.5, tolC growth inh 33.6, E coli WT exp 24.0, CYP2C9 inh -20.6 and CYP2C19 inh 50.2*.
`CC(=O)N(CCCN1CCOCC1)Cc1ccncc1` gave CYP2C9 activ 0.9, CYP2C19 act 0.9, E coli WT exp 3.0, CYP2C9 inh 7.0 and CYP2C19 inh 8.1.
CCCN(Cc1cc2ccc(C)cc2[nH]c1=O)S(=O)(=O)c1ccccc1 was read as CYP2C9 activ 0, CYP2C19 act 0.6, E coli WT exp 3.0, CYP2C9 inh 97.4* and CYP2C19 inh 36.5.
For Cc1ccc(O)c(N=CC2=C(O)c3ccccc3C2=O)c1 the results were CYP2C9 activ 0.2, CYP2C19 act 0.5, tolC growth inh 28.4, E coli WT exp -7.0, CYP2C9 inh 78.6* and CYP2C19 inh 49.9.
`CNC(=O)CN(c1ccc(F)cc1)S(=O)(=O)c1cc(C)ccc1OC` gave CYP2C9 activ 0.2, CYP2C19 act 0.2, E coli WT exp 1.0, CYP2C9 inh 80.2* and CYP2C19 inh 81.6*.

Assay outcomes from PubChem.
